ChEMBL document CHEMBL5244268, “Preventing Candida albicans biofilm formation using aromatic-rich piperazines” (Bioorg Med Chem, 2020)
Values after ≈ are worked out from the molar mass of the structure shown. Active and inactive are the calls of the source. The rule behind the calls is not given here.

What was measured:
Candida albicans [1] = test: Antifungal activity against Candida albicans ATCC 28366 assessed as reduction in fungal growth incubated for 24 hrs by plate count determination; type: functional, organism-based
Candida albicans [2] = test: Antibiofilm activity against Candida albicans ATCC 28366 incubated for 24 to 48 hrs by crystal violet staining based absorbance spectrometry analysis; type: functional, organism-based; conditions: time 24-48 hrs
Method in brief: (§1)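 Overnight cultures (37 °C, aerobic, Sabouraud pH 7.0) adjusted to OD660 0.2, mixed 1:1 with two-fold serial dilutions in medium and incubated at 37 °C. Biofilm stained with crystal violet, dye released in 75% ethanol, A550 read. Growth relative to compound-free wells (100%) after blank subtraction. At least two independent experiments in triplicate, t test.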

Candida albicans [3] = test: Antibiofilm activity against Candida albicans LAM-1 assessed as reduction in fungal growth at 1 to 4 ug/ml incubated for 4 hrs in spider medium by plate count determination; type: functional, organism-based; conditions: dose 1-4 µg/ml
Method in brief: (§2)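 After the 4 h, 37 °C morphogenesis incubation in Spider medium (YPD overnight inoculum, 50 µL into 5 mL), OD660 measured to follow fungal growth; C. albicans viability confirmed by plate count.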

Candida albicans [4] = test: Antibiofilm activity against Candida albicans ATCC 28366 assessed as reduction in fungal growth at 1 to 4 ug/ml incubated for 4 hrs in spider medium by plate count determination; type: functional, organism-based; conditions: dose 1-4 µg/ml; method in brief: as §2
Candida albicans [5] = test: Antibiofilm activity against Candida albicans ATCC 28366 assessed as inhibition of biofilm formation at 0.5 to 32 ug/ml incubated for 24 to 48 hrs by crystal violet staining based absorbance spectrometry analysis; type: functional, organism-based; conditions: dose 0.5-32 µg/ml, time 24-48 hrs; method in brief: as §1
Candida albicans [6] = test: Antifungal activity against Candida albicans ATCC 28366 assessed as reduction in fungal growth at up to 64 ug/ml incubated for 24 hrs by plate count determination; type: functional, organism-based; conditions: dose <= 64.0 µg/ml
Candida albicans [7] = test: Antibiofilm activity against Candida albicans ATCC 28366 assessed as disruption of preformed biofilm incubated for 12 hrs by crystal violet staining based absorbance spectrometry analysis; type: functional, organism-based
Method in brief: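 Mature biofilms grown 36 to 48 h in Sabouraud pH 7.0 without compound; medium and free cells removed, rinsed with 50 mM PBS pH 7.0, then two-fold serial dilutions in PBS added for 12 h at 37 °C. Residual biofilm stained with crystal violet, dye released in 75% ethanol, A550 read. PBS-treated biofilms as controls.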

Candida albicans [8] = test: Antibiofilm activity against Candida albicans ATCC 28366 assessed as inhibition of morphogenesis at 1 to 4 ug/ml incubated for 4 hrs in spider medium by microscopic analysis; type: functional, organism-based; conditions: dose 1-4 µg/ml
Method in brief: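 Yeast-form cells grown overnight in YPD at 30 °C. 50 µL inoculated into 5 mL hypha-inducing medium (e.g., Spider: 1% nutrient broth, 1% mannitol, 0.2% K2HPO4, pH 7.2) containing two-fold dilutions, then 4 h at 37 °C. At least 100 cells per replicate counted as hypha (pseudohyphae and intermediates included) or yeast. Compound-free control for maximal conversion. At least two independent experiments in triplicate.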

Candida albicans [9] = test: Antibiofilm activity against Candida albicans ATCC 28366 at up to 96 ug/ml incubated for 24 to 48 hrs by crystal violet staining based absorbance spectrometry analysis; type: functional, organism-based; conditions: dose <= 96.0 µg/ml, time 24-48 hrs; method in brief: as §1
Candida albicans [10] = test: Antibiofilm activity against Candida albicans ATCC 28366 assessed as inhibition of biofilm formation at 2 ug/ml incubated for 24 to 48 hrs by crystal violet staining based absorbance spectrometry analysis; type: functional, organism-based; conditions: dose 2.0 µg/ml, time 24-48 hrs; method in brief: as §1
Candida albicans [11] = test: Fungicidal activity against Candida albicans ATCC 28366 assessed as prevention of colony formation incubated for 24 hrs; type: functional
Candida albicans [12] = test: Antifungal activity against Candida albicans ATCC 28366 assessed as inhibition of fungal growth incubated for 24 hrs by plate count determination; type: functional
Method in brief: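 Biofilm-assay setup (Sabouraud pH 7.0, inoculum OD660 0.2, serial two-fold dilutions, 37 °C). […] Highest value kept when replicates differ. At least two independent experiments in triplicate.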

Structure (SMILES) | Activity (Candida albicans [1]) | Activity (Candida albicans [2]) | Activity (Candida albicans [7]) | Activity (Candida albicans [9]) | other results
CN1C[C@H](Cc2ccc(O)cc2)N(C)C[C@@H]1Cc1ccc(O)cc1 | inactive | inactive | – | – | –
c1ccc(COc2ccc(C[C@@H]3CN[C@H](Cc4ccccc4)CN3)cc2)cc1 | – | – | inactive | – | Activity (Candida albicans [3]): inactive; Activity (Candida albicans [4]): inactive; inhibition (Candida albicans [5]): Active; Activity (Candida albicans [6]): inactive; inhibition (Candida albicans [8]): Active
c1ccc(C[C@H]2CN[C@@H](Cc3ccccc3)CN2)cc1 | – | – | inactive | inactive | –
CN1C[C@H](Cc2ccccc2)N(C)C[C@H]1Cc1ccccc1 | – | – | – | inactive | –
c1ccc(C[C@@H]2CN[C@H](Cc3ccccc3)CN2)cc1 | – | – | inactive | inactive | –
Oc1ccc(C[C@@H]2CN[C@H](Cc3ccc(O)cc3)CN2)cc1 | inactive | inactive | inactive | – | –
Oc1ccc(C[C@@H]2CN[C@H](Cc3ccccc3)CN2)cc1 | inactive | inactive | inactive | – | –
CN1C[C@H](Cc2ccccc2)N(C)C[C@@H]1Cc1ccccc1 | – | – | – | inactive | –
c1ccc(COc2ccc(C[C@@H]3CN[C@H](Cc4ccc(OCc5ccccc5)cc4)CN3)cc2)cc1 | – | – | inactive | – | inhibition (Candida albicans [10]): Active; MFC (Candida albicans [11]): 24 µg/mL (≈ 50.1 µM); MIC (Candida albicans [12]): 24 µg/mL (≈ 50.1 µM)
c1ccc(COc2ccc(C[C@H]3CN[C@@H](Cc4ccc(OCc5ccccc5)cc4)CN3)cc2)cc1 | – | – | inactive | – | inhibition (Candida albicans [10]): Active; MFC (Candida albicans [11]): 24 µg/mL (≈ 50.1 µM); MIC (Candida albicans [12]): 24 µg/mL (≈ 50.1 µM)
